Calls of active or inactive are those of the source. The rule behind the calls is not given here.

From ChEMBL document CHEMBL4017520, “Discovery, Structure-Activity Relationship, and Antiparkinsonian Effect of a Potent and Brain-Penetrant Chemical Series of Positive Allosteric Modulators of Metabotropic Glutamate Receptor 4” (J Med Chem, 2017) come the findings set out here.

Data set [1] addresses T1, Metabotropic glutamate receptor 4 (Homo sapiens, UniProt Q14833). Put plainly: Positive allosteric modulation of recombinant human mGlu4 receptor expressed in HEK293 cells co-expressing Gi/Gq assessed as increase in glutamate-induced calcium flux preincubated for 10 mins followed by glutamate addition measured for 3 mins by Fluo4-AM dye based fluorescence assay. In kind it is functional, cell-based. The conditions noted are these: read-out: EC50.

In data set [2] the target is T1, Metabotropic glutamate receptor 4. Description: Positive allosteric modulation of recombinant human mGlu4 receptor expressed in HEK293 cells co-expressing chimeric G protein assessed as increase in EC20 glutamate-induced […]. In kind it is functional, cell-based. A general note: Cyclic AMP is a second messenger, typically raised through Gs and lowered through Gi signalling.

Data set [3] concerns the target Metabotropic glutamate receptor 4 (Rattus norvegicus, UniProt P31423). Description: Positive allosteric modulation of rat mGlu4 receptor expressed in HEK293 cells co-expressing Gi/Gq assessed as increase in glutamate-induced calcium flux preincubated for 10 mins followed by glutamate addition measured for 3 mins by Fluo4-AM dye based fluorescence assay. Type of data set: functional, cell-based.

For data set [4], the species on record is Homo sapiens. Put plainly: Selectivity ratio of compound effect for positive allosteric modulation of recombinant human mGlu4 receptor to compound effect for activity at human mGlu6 receptor.
Data set [5] is filed under the species Rattus norvegicus. Put plainly: Activity at AMPA glutamate receptor in rat cerebral cortex at 10 uM. In short, it runs like this:
(§1)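 Inhibition of orthosteric ligand binding to NMDA, AMPA and kainate receptors on rat cerebral cortex membranes, tested up to 10 μM.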

For data set [6], the species on record is Rattus norvegicus. Put plainly: Activity at NMDA glutamate receptor in rat cerebral cortex at 10 uM. In short, it runs like this:
as §1

The species entered for data set [7] is Rattus norvegicus. Description: Activity at kainate glutamate receptor in rat cerebral cortex at 10 uM. Summed up:
as §1

Data set [8] in a line: Activity at COMT (unknown origin) up to 10 uM. Type of data set: ADME. The conditions noted are these: human.
Data set [9] has as its target Amine oxidase [flavin-containing] A (Homo sapiens, UniProt P21397). Description: Activity at MAO-A (unknown origin) up to 10 uM. In kind it is ADME.
Data set [10] concerns the target Amine oxidase [flavin-containing] B (Homo sapiens, UniProt P27338). Put plainly: Activity at MAO-B (unknown origin) up to 10 uM. Type of data set: ADME.
A short description of data set [11]: Cmax in Sprague-Dawley rat at 1 mg/kg, iv administered as single dose by LC-MS/MS analysis. In kind it is ADME, organism-based. Set-up: dose 1 mg/kg, route intravenous. Conditions: in vivo.
A short description of data set [12]: Half life in Sprague-Dawley rat at 1 mg/kg, iv administered as single dose by LC-MS/MS analysis. Type of data set: ADME, organism-based. Conditions: in vivo. Summed up: (§2)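 Single iv dose, 1 mg/kg in rat or 2 mg/kg in mouse; plasma PK parameters derived; brain/plasma ratio taken at 1 h postdose (rat) or 30 min postdose (mouse). Mean of 3 rats; 2 mice for mouse Cmax and brain/plasma.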

Data set [13] can be described thus: AUC (0 to infinity) in Sprague-Dawley rat at 1 mg/kg, iv administered as single dose by LC-MS/MS analysis. Type of data set: ADME, organism-based. Details: dose 1 mg/kg, route intravenous, time infinity. The conditions noted are these: in vivo.
A short description of data set [14]: Plasma clearance in Sprague-Dawley rat at 1 mg/kg, iv administered as single dose by LC-MS/MS analysis. Type of data set: ADME, organism-based. In short, it runs like this: as §2
Data set [15] in a line: Volume of distribution in Sprague-Dawley rat at 1 mg/kg, iv administered as single dose by LC-MS/MS analysis. Type of data set: ADME, organism-based. The conditions noted are these: in vivo. In short, it runs like this:
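Single intravenous dose: rats 1 mg/kg, mice 2 mg/kg. Plasma concentration–time data yielded Cmax, t1/2, AUC0−∞, plasma clearance and volume of distribution. Values are mean ±SEM of 3 animals.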

A short description of data set [16]: Ratio of drug level in Sprague-Dawley rat brain to plasma at 1 mg/kg, iv after 1 hr post dose administered as single dose by LC-MS/MS analysis. Type of data set: ADME, organism-based. The conditions noted are these: read-out: BPR. In short, it runs like this:
as §2

Data set [17] is described as follows: Cmax in Sprague-Dawley rat plasma at 10 mg/kg, po administered as single dose by LC-MS/MS analysis. Type of data set: ADME, organism-based. Set-up: dose 10 mg/kg, route oral. Summed up: (§3)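 Rats given a single oral dose of 10 mg/kg. The first plasma sample was taken at 15 min, and sampling continued to 24 h postdose. Brain was sampled at 30 min. Values are the mean (±SEM) of 3 rats.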

Data set [18] can be described thus: Tmax in Sprague-Dawley rat plasma at 10 mg/kg, po administered as single dose by LC-MS/MS analysis. Type of data set: ADME, organism-based. Summed up:
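Single-dose plasma PK after ip (10 or 30 mg/kg) or oral (10 mg/kg) dosing in rats, and oral 10 mg/kg dosing in mice. […] Values are mean ±SEM of 3 rats or 2 mice.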

The nature of data set [19]: AUC (0 to infinity) in Sprague-Dawley rat plasma at 10 mg/kg, po administered as single dose by LC-MS/MS analysis. In kind it is ADME, organism-based. Set-up: dose 10 mg/kg, time infinity, route oral. Summed up: as §3
Data set [20] is described as follows: Drug uptake in Sprague-Dawley rat brain at 10 mg/kg, po after 30 mins post dose administered as single dose by LC-MS/MS analysis. Type of data set: ADME, organism-based. The conditions noted are these: read-out: Drug uptake. Summed up: as §3
For data set [21], the system named is Brain. Put plainly: AUC (0 to infinity) in Sprague-Dawley rat brain at 10 mg/kg, po administered as single dose by LC-MS/MS analysis. Conditions: in vivo. Type of data set: ADME, organism-based. Set-up: dose 10 mg/kg, time infinity, route oral. Summed up: (§4)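 Rats given a single oral dose of 10 mg/kg. Brain concentrations were measured at 30, 60 and 90 min postdose, and brain AUC0–inf was determined. Values are the mean of three rats. Lower limit of quantification was 1 ng/mL.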

The species entered for data set [22] is Homo sapiens. Put plainly: Selectivity ratio of compound effect for positive allosteric modulation of recombinant human mGlu4 receptor to compound effect for agonist activity at human mGlu8 receptor.
The species named for data set [23] is Homo sapiens. Description: Selectivity ratio of compound effect for positive allosteric modulation of recombinant human mGlu4 receptor to compound effect for agonist activity at human mGlu7 receptor.
For data set [24], the target named is T1, Metabotropic glutamate receptor 4. Put plainly: Positive allosteric modulation of recombinant human mGlu4 receptor expressed in HEK293 cells co-expressing chimeric G protein assessed as increase in glutamate-induced calcium flux after 10 mins by Fluo4-AM dye based fluorescence assay. Type of data set: functional, cell-based. Background: A change in cytosolic calcium serves as a functional read-out for many receptors and channels.

The target is the same in data set [25]. Description: Positive allosteric modulation of recombinant human mGlu4 receptor expressed in HEK293 cells co-expressing chimeric Gi/Gq assessed as increase in EC20 glutamate-induced calcium flux at 15 uM preincubated for 10 mins followed by glutamate addition measured for 3 mins by Fluo4-AM dye based fluorescence assay relative to control. In kind it is functional, cell-based.

A short description of data set [26]: Drug uptake in Sprague-Dawley rat brain at 10 mg/kg, po after 90 mins post dose administered as single dose by LC-MS/MS analysis. Conditions: read-out: Drug uptake. Type of data set: ADME, organism-based. In short, it runs like this:
as §4

Data set [27] is described as follows: Drug uptake in Sprague-Dawley rat brain at 10 mg/kg, po after 60 mins post dose administered as single dose by LC-MS/MS analysis. Type of data set: ADME, organism-based. The conditions noted are these: read-out: Drug uptake. Summed up: as §4
Data set [28] is described as follows: Ratio of AUC (0 to infinity) in Sprague-Dawley rat brain to plasma at 10 mg/kg, po administered as single dose by LC-MS/MS analysis. Type of data set: ADME, organism-based. The conditions noted are these: read-out: Ratio AUC.
Data set [29] can be described thus: Ratio of drug level in Sprague-Dawley rat brain to plasma at 25 mg/kg, po administered as single dose by LC-MS/MS analysis. Type of data set: ADME, organism-based. The conditions noted are these: read-out: BPR. In short, it runs like this:
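Sprague−Dawley rats dosed orally at 25 mg/kg in water; plasma and brain concentrations followed over time to derive brain/plasma ratio.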

Data set [30] concerns the target T1, Metabotropic glutamate receptor 4. Put plainly: Positive allosteric modulation of recombinant human mGlu4 receptor expressed in HEK293 cells co-expressing chimeric Gi/Gq protein assessed as fold shift of glutamate potency at 3 uM after 10 mins by Fluo4-AM dye based fluorescence assay relative to control.
The species named for data set [31] is Rattus norvegicus. Put plainly: Protection against 6-OHDA induced parkinsonian motor deficit in Sprague-Dawley rat after 28 days post surgery. Type of data set: functional.
Data set [32] has as its system Rattus norvegicus. Put plainly: Toxicity in 6-OHDA induced parkinsonian motor deficit Sprague-Dawley rat model assessed as induction of dyskinesia at 20 mg/kg, ip. Type of data set: organism-based. The conditions noted are these: in vivo.
Data set [33] deals with Rattus norvegicus. Description: Toxicity in 6-OHDA induced parkinsonian motor deficit Sprague-Dawley rat model assessed as induction of overacting rearing behavior at 20 mg/kg, ip. Type of data set: organism-based. The conditions noted are these: in vivo.

T1 sequence (Q14833 whole entry): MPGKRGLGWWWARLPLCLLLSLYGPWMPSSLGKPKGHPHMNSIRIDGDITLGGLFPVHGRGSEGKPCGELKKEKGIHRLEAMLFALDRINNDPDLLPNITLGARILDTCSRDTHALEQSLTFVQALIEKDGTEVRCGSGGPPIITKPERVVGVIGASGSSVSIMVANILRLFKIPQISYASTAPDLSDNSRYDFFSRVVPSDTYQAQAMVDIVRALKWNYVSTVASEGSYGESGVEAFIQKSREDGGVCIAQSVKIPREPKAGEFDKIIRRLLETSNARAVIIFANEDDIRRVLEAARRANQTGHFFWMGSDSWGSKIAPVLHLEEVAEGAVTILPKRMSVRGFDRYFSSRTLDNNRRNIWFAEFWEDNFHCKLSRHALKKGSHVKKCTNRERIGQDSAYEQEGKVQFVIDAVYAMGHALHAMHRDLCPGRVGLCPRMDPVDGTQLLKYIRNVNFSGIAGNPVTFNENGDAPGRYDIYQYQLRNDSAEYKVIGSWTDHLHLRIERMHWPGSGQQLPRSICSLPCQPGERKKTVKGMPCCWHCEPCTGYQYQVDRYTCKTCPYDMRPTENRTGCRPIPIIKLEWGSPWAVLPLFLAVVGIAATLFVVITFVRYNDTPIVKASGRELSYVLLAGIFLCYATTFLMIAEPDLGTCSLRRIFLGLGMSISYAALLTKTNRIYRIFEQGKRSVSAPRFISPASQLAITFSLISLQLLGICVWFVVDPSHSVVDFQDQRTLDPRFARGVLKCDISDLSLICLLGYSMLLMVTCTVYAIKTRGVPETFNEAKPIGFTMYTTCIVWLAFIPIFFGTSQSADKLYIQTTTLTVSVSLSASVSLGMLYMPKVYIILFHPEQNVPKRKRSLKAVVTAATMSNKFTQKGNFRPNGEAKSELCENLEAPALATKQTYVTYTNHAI
Metabotropic glutamate receptor 4 (Rattus norvegicus, UniProt P31423), sequence (P31423 whole entry): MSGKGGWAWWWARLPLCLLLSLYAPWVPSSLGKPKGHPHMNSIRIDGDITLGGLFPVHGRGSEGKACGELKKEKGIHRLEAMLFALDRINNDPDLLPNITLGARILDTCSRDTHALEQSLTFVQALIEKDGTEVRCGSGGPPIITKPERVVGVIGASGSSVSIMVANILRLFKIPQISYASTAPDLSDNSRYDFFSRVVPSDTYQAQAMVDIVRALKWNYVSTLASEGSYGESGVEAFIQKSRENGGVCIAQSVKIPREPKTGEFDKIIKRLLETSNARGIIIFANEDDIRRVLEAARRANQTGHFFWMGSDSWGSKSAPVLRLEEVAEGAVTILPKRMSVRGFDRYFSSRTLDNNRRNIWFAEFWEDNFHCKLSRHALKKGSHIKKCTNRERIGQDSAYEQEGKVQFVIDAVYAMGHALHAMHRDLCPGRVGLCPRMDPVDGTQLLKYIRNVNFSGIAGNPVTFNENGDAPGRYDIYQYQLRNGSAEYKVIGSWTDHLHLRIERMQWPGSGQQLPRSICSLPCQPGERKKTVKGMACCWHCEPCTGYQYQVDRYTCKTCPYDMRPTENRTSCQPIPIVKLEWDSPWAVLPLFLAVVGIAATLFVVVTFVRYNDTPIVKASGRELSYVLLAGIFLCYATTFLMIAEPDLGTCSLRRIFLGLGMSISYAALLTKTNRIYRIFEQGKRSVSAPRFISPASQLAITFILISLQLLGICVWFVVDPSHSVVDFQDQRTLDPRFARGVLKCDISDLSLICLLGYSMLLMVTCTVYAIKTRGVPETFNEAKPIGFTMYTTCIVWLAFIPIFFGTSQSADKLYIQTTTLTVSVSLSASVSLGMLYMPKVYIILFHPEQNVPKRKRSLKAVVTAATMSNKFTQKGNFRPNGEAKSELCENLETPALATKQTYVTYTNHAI
Amine oxidase [flavin-containing] A, sequence (P21397 whole entry): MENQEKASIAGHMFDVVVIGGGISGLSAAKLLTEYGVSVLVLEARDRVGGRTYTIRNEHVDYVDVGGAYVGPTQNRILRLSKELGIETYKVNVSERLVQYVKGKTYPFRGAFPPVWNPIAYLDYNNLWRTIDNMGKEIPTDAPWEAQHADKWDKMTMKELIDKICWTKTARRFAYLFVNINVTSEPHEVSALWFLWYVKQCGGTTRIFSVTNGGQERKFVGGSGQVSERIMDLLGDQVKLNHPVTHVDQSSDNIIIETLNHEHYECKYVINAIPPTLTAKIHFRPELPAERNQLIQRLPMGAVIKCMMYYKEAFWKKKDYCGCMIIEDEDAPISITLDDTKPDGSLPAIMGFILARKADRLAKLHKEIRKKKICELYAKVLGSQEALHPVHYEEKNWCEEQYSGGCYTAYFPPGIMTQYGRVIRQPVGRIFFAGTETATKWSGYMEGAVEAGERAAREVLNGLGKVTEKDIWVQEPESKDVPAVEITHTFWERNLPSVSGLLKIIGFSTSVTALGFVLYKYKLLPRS
Amine oxidase [flavin-containing] B, sequence (P27338 whole entry): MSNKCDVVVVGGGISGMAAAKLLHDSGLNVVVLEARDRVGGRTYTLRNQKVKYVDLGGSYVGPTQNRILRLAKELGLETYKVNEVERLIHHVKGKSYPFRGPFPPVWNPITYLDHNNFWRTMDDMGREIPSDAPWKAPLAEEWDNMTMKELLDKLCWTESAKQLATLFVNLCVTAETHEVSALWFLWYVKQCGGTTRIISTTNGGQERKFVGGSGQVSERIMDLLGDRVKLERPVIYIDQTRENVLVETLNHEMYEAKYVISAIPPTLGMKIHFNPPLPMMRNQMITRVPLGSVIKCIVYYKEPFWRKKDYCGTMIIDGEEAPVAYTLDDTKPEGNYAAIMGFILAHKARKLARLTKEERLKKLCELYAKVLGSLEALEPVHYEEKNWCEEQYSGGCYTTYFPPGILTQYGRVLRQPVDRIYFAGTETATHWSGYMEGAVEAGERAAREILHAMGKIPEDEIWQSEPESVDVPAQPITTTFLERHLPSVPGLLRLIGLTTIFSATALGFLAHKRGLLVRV

A word on the EC50: it is the midpoint of the concentration-response curve. One may read the Emax as the maximal effect, on the per cent scale that the assay sets. What is called Cmax is the highest concentration seen after dosing. In general, half-life refers to the time in which the quantity being followed falls by half. Read a low half-life as fast loss. Usually AUC(0-inf) stands for the area under the concentration-time curve extrapolated to infinity. Lower therefore signals less exposure. As a reminder, the clearance is a measure of how efficiently the substance is removed, as volume per time. By Vd is commonly meant a proportionality between amount in the body and measured concentration, not a real space. As usually defined, the Tmax is the time at which the peak concentration occurs. Turning to `O/N=c1\cc(-c2cc3sccc3cn2)oc2ccc(CCCN3CCOCC3)cc12` [FOLIGLURAX], the figures for the EC50 in data set [1], in [3] and in data set [24] were 79 nM, 47 nM and 79 nM, respectively. In addition, the maximal response (Emax) in [2] came out at 70%; in [25], 32%. Further, the Selectivity ratio in data set [4] was 15; in [22], 50; in data set [23] it was 110. The result in data set [5], in data set [6] and in data set [7] was inactive. Further, the Activity result in data set [8], in data set [9] and in data set [10] was “Not Active” in each case. For the same compound, the Cmax stood at 325 ng/mL in data set [11] and 94 ng/mL in data set [17]. In addition, the half-life in data set [12] is 0.9 h. In addition, the total exposure AUC(0-inf) in [13] came out at 163 ng·h/mL; in data set [19] it was 432 ng·h/mL. The compound also registered a clearance in [14] of 104 mL/min/kg. Further, the Vd in [15] was 8.02 L/kg. Further, the Kp at 1 h in [16] was 8.4. Further, the Tmax in [18] was determined as 1.17 h. For the same compound, in [20], the concentration at 0.5 h was determined as 458 ng/g. This compound registered an AUC in data set [21] of 2713 ng·h/g. Further, the concentration at 1.5 h in data set [26] amounted to 818 ng/g. Moreover, in data set [27], the concentration at 1 h came to 785 ng/g. Further, the Kp in [28] was 6.6; in data set [29], ≤ 13.5. The fold change (FC) in data set [30] came out at 10.
`N[C@@H](Cc1ccc(O)c(O)c1)C(=O)O` [LEVODOPA]: the Activity result in [31] is “Dose-dependent effect”; in data set [32], “Non-Toxic”; in [33], “Toxic”.
